Active and inactive are the calls of the source.
Experiments:
[1] = Ratio drug uptake in brain to plasma of rat at 10 mg/kg, ip measured after 6 hrs; format: ADME, organism-based; set-up: dose 10 mg/kg, route intraperitoneal; conditions: read-out: BPR
[2] = Plasma protein binding in dog; format: ADME, cell-free, Canis lupus familiaris; conditions: read-out: PPB
Rattus norvegicus [3] = assay: Effect on sleep-awake cycle in EEG/EMG rat model assessed as awake time at 30 mg/kg, ip after 4 hrs relative to control; format: functional; conditions: route intraperitoneal
How it was run: (§1)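 Rats surgically implanted for chronic EEG and EMG recording. Wake, slow-wave sleep and REM sleep scored by standard criteria. Doses spanned […]–30 mg/kg ip, given during the normal quiet (lights-on) period, with a vehicle group as control. Cumulative wake time taken as AUC over time after dosing. Statistics by ANOVA.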

Rattus norvegicus [4] = assay: Inhibition of RAMH-induced dipsogenia in ip dosed rat; format: functional
Cytochrome P450 1A2 = molecular target: T1, Cytochrome P450 1A2 (Homo sapiens, UniProt P05177); assay: Inhibition of CYP1A2; format: ADME
T1 sequence (P05177 whole entry): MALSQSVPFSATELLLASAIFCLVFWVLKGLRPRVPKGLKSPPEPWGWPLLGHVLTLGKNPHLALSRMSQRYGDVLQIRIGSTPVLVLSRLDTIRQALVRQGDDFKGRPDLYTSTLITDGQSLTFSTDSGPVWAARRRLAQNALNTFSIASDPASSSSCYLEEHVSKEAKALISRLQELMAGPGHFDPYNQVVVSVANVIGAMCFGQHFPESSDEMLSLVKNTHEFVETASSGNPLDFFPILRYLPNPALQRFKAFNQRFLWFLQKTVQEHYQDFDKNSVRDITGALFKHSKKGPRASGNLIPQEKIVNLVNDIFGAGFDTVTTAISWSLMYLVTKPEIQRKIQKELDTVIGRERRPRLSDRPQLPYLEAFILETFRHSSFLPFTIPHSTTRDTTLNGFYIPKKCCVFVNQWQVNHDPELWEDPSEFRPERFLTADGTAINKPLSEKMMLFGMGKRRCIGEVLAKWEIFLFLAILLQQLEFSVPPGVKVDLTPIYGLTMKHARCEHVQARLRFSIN

Homo sapiens [5] = species on record: Homo sapiens; assay: Selectivity for human histamine H3 receptor over human histamine H4 receptor
How it was run: (§2)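 The hH3 side comes from displacement of [³H]NAMH binding in membranes from CHO cells transfected with cloned human H3 receptor. Human H1, H2 and H4 receptors were tested in an outsourced receptor selectivity profiling screen (LeadProfiler/Spectrum). The value is the fold-selectivity of hH3 over each subtype.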

Rattus norvegicus [6] = assay: Effect on sleep-awake cycle in EEG/EMG rat model assessed as wake promotion at 10 mg/kg, ip after 2 hrs; format: functional; conditions: route intraperitoneal; how it was run: as §1
Cytochrome P450 2D6 = Cytochrome P450 2D6 (Homo sapiens, UniProt P10635); assay: Inhibition of CYP2D6; format: ADME
Histamine H3 receptor [7] = molecular target: Histamine H3 receptor (Rattus norvegicus, UniProt Q9QYN8); assay: Displacement of [3H]NAMH from rat histamine H3 receptor expressed in CHO cells; format: cell-based
How it was run: (§3)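 Radioligand displacement of [³H]NAMH from membranes isolated from CHO cells transfected with cloned human H₃ or rat H₃ receptors.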

[8] = Plasma protein binding in human; format: ADME, cell-free; conditions: read-out: PPB
Rattus norvegicus [9] = assay: Effect on sleep-awake cycle in EEG/EMG rat model assessed as wake surplus at 30 mg/kg, ip up to 22 hrs; format: functional, organism-based; set-up: dose 30 mg/kg; how it was run: as §1
Homo sapiens [10] = species on record: Homo sapiens; assay: Selectivity for human histamine H3 receptor over human histamine H1 receptor; how it was run: as §2
[11] = Volume of distribution in rat at 1 mg/kg, iv; format: ADME, organism-based; set-up: dose 1 mg/kg, route intravenous; conditions: in vivo
How it was run: (§4)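 Rat PK: iv dose with vehicle 3% DMSO, 30% solutol, 67% phosphate buffered saline. Oral 5 mg/kg dose with vehicle 50% Tween 80, 40% propylene carbonate, 10% propylene glycol.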

Rattus norvegicus [12] = assay: Effect on sleep-awake cycle in EEG/EMG rat model assessed as wake promotion at 0.1 to 1 mg/kg, ip after 4 hrs relative to control; format: functional; conditions: dose mg/kg 0.1-1; route intraperitoneal; how it was run: as §1
[13] = Cmax in rat at 5 mg/kg, po; format: ADME, organism-based; set-up: dose 5 mg/kg, route oral; conditions: in vivo
Rattus norvegicus [14] = assay: Effect on sleep-awake cycle in EEG/EMG rat model assessed as wake promotion time at 30 mg/kg, ip after 4 hrs relative to control; format: functional; conditions: route intraperitoneal; how it was run: as §1
Rattus norvegicus [15] = assay: Effect on sleep-awake cycle in EEG/EMG rat model assessed as sleep rebound at 0.1 to 30 mg/kg, ip; format: functional, organism-based; how it was run: as §1
Histamine H3 receptor [16] = molecular target: T2, Histamine H3 receptor (Homo sapiens, UniProt Q9Y5N1); assay: Displacement of [3H]NAMH from human histamine H3 receptor expressed in CHO cells; format: cell-based; how it was run: as §3
[17] = Apparent permeability across human Caco2 cells; format: ADME, cell-based; conditions: Caco-2
Rattus norvegicus [18] = assay: Effect on sleep-awake cycle in EEG/EMG rat model assessed as wake promotion time at 10 mg/kg, ip after 4 hrs relative to control; format: functional; conditions: route intraperitoneal; how it was run: as §1
[19] = Half life in rat at 1 mg/kg, iv; format: ADME, organism-based; set-up: dose 1 mg/kg, route intravenous; conditions: in vivo; how it was run: as §4
Rattus norvegicus [20] = assay: Effect on sleep-awake cycle in ip dosed EEG/EMG rat model assessed as wake promotion after 4 hrs; format: functional, organism-based; how it was run: as §1
[21] = Oral bioavailability in rat at 5 mg/kg; format: ADME, organism-based; conditions: in vivo; how it was run: as §4
Rattus norvegicus [22] = assay: Effect on sleep-awake cycle in EEG/EMG rat model assessed as wake promotion time at 0.3 mg/kg, ip after 4 hrs (reference value: 80 +/- 5 mins); format: functional; conditions: route intraperitoneal; how it was run: as §1
[23] = molecular target: Voltage-gated inwardly rectifying potassium channel KCNH2 (Homo sapiens, UniProt Q12809); assay: Inhibition of human Erg by patch clamp assay
Cytochrome P450 2C19 = Cytochrome P450 2C19 (Homo sapiens, UniProt P33261); assay: Inhibition of CYP2C19; format: ADME
[24] = molecular target: Sodium-dependent dopamine transporter (Homo sapiens) (UniProt Q01959); assay: Inhibition of DAT at 10 uM
Cytochrome P450 3A4 = Cytochrome P450 3A4 (Homo sapiens, UniProt P08684); assay: Inhibition of CYP3A4; format: ADME
Rattus norvegicus [25] = assay: Effect on sleep-awake cycle in EEG/EMG rat model assessed as wake promotion time at 0.1 mg/kg, ip after 4 hrs (reference value: 80 +/- 5 mins); format: functional; conditions: route intraperitoneal; how it was run: as §1
Rattus norvegicus [26] = assay: Effect on sleep-awake cycle in EEG/EMG rat model assessed as awake time at 10 mg/kg, ip after 4 hrs relative to control; format: functional; conditions: route intraperitoneal; how it was run: as §1
Rattus norvegicus [27] = assay: Effect on sleep-awake cycle in EEG/EMG rat model assessed as maximal cumulative wake surplus time at 30 mg/kg, ip after 7 hrs relative to control; format: functional; conditions: route intraperitoneal; how it was run: as §1
[28] = Half life in dog liver microsomes; format: ADME, Canis lupus familiaris, Microsome
Homo sapiens [29] = species on record: Homo sapiens; assay: Selectivity for human histamine H3 receptor over human histamine H2 receptor; how it was run: as §2
[30] = Half life in monkey liver microsomes; format: ADME, Macaca mulatta, Microsome; conditions: rhesus monkey
[31] = Half life in rat liver microsomes; format: ADME, Microsome
[32] = Half life in human liver microsomes; format: ADME, Microsome
Cytochrome P450 2C9 = Cytochrome P450 2C9 (Homo sapiens, UniProt P11712); assay: Inhibition of CYP2C9; format: ADME
[33] = Plasma protein binding in rat; format: ADME, cell-free; conditions: read-out: PPB
[34] = Clearance in rat at 1 mg/kg, iv; format: ADME, organism-based; set-up: dose 1 mg/kg, route intravenous; conditions: in vivo; how it was run: as §4
[35] = Drug uptake in rat brain at 5 mg/kg, po measured after 6 hrs; format: ADME, organism-based; set-up: dose 5 mg/kg, route oral; conditions: read-out: Drug uptake
How it was run: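 Rats given 5 mg/kg po in 50% Tween 80, 40% propylene carbonate, 10% propylene glycol. Brain concentration determined 6 h after dosing.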

Histamine H3 receptor [36] = molecular target: T2, Histamine H3 receptor; assay: Inverse agonist activity at human histamine H3 receptor assessed as inhibition of R-alpha-methylhistamine-induced [35S]GTPgammaS binding; format: functional
Rattus norvegicus [37] = assay: Effect on sleep-awake cycle in EEG/EMG rat model assessed as wake promotion time at 1 mg/kg, ip after 4 hrs (reference value: 80 +/- 5 mins); format: functional; conditions: route intraperitoneal; how it was run: as §1
[38] = molecular target: Histamine H1 receptor (Homo sapiens) (UniProt P35367); assay: Inhibition of human histamine H1 receptor at 10 uM
[39] = Aqueous solubility of the compound at pH 7.4; format: physicochemical; conditions: aqueous medium
[40] = molecular target: Histamine H4 receptor (Homo sapiens) (UniProt Q9H3N8); assay: Inhibition of human histamine H4 receptor at 10 uM
[41] = molecular target: Histamine H2 receptor (Homo sapiens) (UniProt P25021); assay: Inhibition of human histamine H2 receptor at 10 uM
[42] = Aqueous solubility of the compound at pH 2; format: physicochemical; conditions: aqueous medium

Sequence of Histamine H3 receptor (Rattus norvegicus, UniProt Q9QYN8) (Q9QYN8 whole entry): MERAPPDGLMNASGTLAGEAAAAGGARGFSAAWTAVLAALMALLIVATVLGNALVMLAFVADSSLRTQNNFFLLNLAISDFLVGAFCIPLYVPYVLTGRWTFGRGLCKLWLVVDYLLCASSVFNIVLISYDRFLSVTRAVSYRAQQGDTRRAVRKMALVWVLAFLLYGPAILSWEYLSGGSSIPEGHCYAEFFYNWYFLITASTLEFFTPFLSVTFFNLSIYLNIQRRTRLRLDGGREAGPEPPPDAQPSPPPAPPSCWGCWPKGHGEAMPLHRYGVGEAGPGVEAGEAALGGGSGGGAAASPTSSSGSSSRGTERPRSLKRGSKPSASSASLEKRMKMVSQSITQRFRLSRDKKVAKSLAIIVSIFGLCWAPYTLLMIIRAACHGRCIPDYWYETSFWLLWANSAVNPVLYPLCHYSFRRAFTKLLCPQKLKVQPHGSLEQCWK
Sequence of Voltage-gated inwardly rectifying potassium channel KCNH2 (Q12809 whole entry): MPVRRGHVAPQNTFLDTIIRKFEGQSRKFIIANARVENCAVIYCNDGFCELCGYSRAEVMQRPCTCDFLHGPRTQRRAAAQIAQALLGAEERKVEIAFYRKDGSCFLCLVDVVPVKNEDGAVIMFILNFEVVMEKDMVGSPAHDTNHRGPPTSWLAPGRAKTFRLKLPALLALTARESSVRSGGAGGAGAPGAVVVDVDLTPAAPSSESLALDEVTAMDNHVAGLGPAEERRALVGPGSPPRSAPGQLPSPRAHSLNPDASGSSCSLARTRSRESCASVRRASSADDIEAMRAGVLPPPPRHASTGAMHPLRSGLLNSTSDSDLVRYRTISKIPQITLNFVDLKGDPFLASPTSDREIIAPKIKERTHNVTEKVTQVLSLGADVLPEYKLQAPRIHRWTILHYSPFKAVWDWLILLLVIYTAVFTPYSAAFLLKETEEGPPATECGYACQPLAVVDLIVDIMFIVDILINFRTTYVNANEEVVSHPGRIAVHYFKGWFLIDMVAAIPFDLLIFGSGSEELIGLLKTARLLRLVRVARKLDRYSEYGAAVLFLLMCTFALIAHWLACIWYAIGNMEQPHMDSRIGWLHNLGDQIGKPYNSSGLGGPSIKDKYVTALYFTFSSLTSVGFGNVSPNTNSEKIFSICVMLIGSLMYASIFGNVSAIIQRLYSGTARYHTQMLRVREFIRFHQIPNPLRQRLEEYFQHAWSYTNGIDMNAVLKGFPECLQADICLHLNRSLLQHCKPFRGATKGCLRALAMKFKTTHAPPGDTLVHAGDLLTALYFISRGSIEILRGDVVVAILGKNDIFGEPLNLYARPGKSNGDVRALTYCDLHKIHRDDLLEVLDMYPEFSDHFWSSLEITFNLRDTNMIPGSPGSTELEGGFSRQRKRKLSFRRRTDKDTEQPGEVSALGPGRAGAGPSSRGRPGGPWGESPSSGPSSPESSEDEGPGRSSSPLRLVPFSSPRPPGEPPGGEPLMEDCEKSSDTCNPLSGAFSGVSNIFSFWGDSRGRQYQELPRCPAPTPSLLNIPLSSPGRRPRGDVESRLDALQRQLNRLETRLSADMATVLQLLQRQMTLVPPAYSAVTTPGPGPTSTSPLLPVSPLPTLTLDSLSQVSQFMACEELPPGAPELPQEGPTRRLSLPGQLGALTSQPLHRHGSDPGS
T2 sequence (Q9Y5N1 whole entry): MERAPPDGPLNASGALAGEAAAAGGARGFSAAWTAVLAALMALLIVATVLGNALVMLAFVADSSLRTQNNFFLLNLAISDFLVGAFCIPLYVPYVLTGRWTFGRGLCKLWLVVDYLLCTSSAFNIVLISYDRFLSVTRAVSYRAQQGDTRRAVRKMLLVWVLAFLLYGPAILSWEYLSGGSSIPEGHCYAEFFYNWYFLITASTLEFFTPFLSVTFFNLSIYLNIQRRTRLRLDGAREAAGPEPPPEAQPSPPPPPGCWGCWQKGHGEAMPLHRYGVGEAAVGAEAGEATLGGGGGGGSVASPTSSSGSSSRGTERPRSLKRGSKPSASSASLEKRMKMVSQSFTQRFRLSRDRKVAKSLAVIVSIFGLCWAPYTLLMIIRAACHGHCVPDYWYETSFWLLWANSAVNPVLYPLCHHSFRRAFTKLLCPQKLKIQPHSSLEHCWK
Sequence of Cytochrome P450 3A4 (P08684 whole entry): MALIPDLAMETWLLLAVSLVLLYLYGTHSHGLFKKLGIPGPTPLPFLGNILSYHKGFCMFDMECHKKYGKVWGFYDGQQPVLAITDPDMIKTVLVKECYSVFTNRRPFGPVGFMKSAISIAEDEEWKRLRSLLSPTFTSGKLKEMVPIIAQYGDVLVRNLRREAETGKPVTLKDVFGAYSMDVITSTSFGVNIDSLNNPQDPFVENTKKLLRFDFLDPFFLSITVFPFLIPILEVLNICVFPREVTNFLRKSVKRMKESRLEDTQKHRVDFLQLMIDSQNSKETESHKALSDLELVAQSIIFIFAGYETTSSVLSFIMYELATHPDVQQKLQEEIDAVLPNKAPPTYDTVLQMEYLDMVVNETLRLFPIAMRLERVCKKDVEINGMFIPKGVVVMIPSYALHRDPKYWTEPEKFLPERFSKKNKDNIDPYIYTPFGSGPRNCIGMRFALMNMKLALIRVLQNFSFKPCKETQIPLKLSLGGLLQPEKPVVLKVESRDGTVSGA
Sequence of Sodium-dependent dopamine transporter (Homo sapiens) (Q01959 whole entry): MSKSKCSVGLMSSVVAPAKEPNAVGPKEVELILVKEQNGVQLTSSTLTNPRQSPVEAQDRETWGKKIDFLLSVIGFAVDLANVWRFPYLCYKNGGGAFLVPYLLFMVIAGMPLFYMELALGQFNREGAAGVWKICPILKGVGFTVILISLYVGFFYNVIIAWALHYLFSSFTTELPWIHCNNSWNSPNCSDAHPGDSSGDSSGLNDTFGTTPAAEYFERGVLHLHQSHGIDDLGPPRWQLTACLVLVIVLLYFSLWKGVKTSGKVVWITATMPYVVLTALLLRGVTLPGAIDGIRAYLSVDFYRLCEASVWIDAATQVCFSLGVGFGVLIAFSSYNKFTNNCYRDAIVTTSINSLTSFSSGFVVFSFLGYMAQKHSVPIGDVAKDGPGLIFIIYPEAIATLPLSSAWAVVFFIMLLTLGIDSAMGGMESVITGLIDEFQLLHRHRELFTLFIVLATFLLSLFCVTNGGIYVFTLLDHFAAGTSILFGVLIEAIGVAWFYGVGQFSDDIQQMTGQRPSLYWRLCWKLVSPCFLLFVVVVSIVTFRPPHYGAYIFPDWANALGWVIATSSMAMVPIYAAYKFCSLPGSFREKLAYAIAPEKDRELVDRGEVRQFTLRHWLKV
Sequence of Cytochrome P450 2C9 (P11712 whole entry): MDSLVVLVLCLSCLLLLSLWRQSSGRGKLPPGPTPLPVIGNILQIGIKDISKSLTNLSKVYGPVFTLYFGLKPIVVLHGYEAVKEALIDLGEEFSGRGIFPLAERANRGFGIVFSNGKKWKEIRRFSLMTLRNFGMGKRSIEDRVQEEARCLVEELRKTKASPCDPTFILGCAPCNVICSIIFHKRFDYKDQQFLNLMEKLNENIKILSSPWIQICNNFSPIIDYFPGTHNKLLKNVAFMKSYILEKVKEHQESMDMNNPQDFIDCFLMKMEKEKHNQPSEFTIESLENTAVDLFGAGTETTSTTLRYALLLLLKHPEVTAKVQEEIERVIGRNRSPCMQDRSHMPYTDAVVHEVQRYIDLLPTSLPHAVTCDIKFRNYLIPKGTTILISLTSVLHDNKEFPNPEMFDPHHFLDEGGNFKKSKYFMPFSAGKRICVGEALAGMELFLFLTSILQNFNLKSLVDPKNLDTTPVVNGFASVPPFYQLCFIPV
Sequence of Cytochrome P450 2D6 (P10635 whole entry): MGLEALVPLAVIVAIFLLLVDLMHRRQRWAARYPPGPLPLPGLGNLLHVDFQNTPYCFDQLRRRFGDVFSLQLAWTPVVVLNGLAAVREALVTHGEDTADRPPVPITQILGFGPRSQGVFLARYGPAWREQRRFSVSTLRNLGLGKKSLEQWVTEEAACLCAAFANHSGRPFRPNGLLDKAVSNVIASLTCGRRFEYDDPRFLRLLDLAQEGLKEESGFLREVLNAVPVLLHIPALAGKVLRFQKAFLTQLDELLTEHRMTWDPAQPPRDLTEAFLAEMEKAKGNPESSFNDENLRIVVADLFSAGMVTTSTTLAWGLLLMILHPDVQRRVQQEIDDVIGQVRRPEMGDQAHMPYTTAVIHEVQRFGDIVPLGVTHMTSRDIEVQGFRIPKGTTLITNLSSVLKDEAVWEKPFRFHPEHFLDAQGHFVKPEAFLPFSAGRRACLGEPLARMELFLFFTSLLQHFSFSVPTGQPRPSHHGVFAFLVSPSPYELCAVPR
Sequence of Cytochrome P450 2C19 (P33261 whole entry): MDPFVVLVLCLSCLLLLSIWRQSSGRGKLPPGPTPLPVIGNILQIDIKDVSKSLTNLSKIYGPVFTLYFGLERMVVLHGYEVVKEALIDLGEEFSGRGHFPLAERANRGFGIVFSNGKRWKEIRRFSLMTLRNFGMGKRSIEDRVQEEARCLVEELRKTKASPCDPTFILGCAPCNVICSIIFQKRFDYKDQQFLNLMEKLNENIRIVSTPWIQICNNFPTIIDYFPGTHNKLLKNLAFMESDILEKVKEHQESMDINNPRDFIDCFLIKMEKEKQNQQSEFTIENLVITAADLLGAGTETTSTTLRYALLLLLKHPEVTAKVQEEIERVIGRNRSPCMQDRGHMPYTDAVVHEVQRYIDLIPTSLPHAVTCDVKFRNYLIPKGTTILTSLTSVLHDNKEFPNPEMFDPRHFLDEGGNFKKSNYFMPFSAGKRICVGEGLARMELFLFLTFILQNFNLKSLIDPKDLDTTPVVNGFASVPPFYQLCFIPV
Sequence of Histamine H2 receptor (Homo sapiens) (P25021 whole entry): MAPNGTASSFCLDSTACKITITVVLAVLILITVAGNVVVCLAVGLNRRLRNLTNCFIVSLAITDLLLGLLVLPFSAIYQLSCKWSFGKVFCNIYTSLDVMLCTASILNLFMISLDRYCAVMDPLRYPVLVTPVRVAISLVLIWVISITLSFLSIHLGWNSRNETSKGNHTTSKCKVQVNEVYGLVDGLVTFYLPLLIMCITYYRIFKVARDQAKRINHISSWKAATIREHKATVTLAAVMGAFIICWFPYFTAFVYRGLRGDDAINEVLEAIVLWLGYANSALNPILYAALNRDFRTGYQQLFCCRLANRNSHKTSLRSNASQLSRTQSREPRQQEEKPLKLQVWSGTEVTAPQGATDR

CC1(C)CC(c2ccc(OC3CCN(C4CCC4)CC3)cc2)=NNC1=O
Kp at 6 h [1]: 4
fraction unbound [2]: 0.5
Activity (Rattus norvegicus [3]): 98%
ED50 (Rattus norvegicus [4]): 0.14 mg/kg
inhibition (Rattus norvegicus [4]): Dose-dependent effect
IC50 (Cytochrome P450 1A2): > 30000 nM
Selectivity ratio (Homo sapiens [5]): > 1000
Activity (Rattus norvegicus [6]): 90%
IC50 (Cytochrome P450 2D6): > 30000 nM
Ki (Histamine H3 receptor [7]): 4.4 nM
fraction unbound [8]: 0.5
Activity (Rattus norvegicus [9]): Active
Selectivity ratio (Homo sapiens [10]): > 1000
Vd [11]: 3.1 L/kg
Activity (Rattus norvegicus [12]): 45%
Cmax [13]: 270 ng/mL
Activity (Rattus norvegicus [14]): 193%
Activity (Rattus norvegicus [15]): inactive
Ki (Histamine H3 receptor [16]): 2.7 nM
Papp [17]: 27 ×10⁻⁶ cm/s
Activity (Rattus norvegicus [18]): 152%
half-life [19]: 114 min
Activity (Rattus norvegicus [20]): Dose-dependent effect
bioavailability [21]: 33%
Time (Rattus norvegicus [22]): 122 min
IC50 [23]: 21000 nM
IC50 (Cytochrome P450 2C19): > 30000 nM
inhibition [24]: 8%
IC50 (Cytochrome P450 3A4): > 30000 nM
Time (Rattus norvegicus [25]): 115 min
Activity (Rattus norvegicus [26]): 84%
Time (Rattus norvegicus [27]): 196 min
half-life [28]: > 40 min
Selectivity ratio (Homo sapiens [29]): > 1000
half-life [30]: > 40 min
half-life [31]: > 40 min
half-life [32]: > 40 min
IC50 (Cytochrome P450 2C9): > 30000 nM
fraction unbound [33]: 0.5
clearance [34]: 18 mL/min/kg
concentration at 6 h [35]: 2100 nM
EC50 (Histamine H3 receptor [36]): 0.8 nM
Time (Rattus norvegicus [37]): 116 min

Cn1nc(-c2ccc(OC3CCN(C4CCC4)CC3)cc2)ccc1=O
Ki (Histamine H3 receptor [7]): 3.1 nM
Ki (Histamine H3 receptor [16]): 2.4 nM

O=c1ccc(-c2ccc(OC3CCN(C4CCC4)CC3)nc2)n[nH]1
Ki (Histamine H3 receptor [7]): 19 nM
Ki (Histamine H3 receptor [16]): 6.3 nM
bioavailability [21]: 21%
IC50 [23]: 9000 nM

O=c1ccc(-c2ccc(OC3CCN(C4CCC4)CC3)cc2)n[nH]1
Kp at 6 h [1]: 1.9
inhibition [38]: < 10%
IC50 (Cytochrome P450 1A2): > 30000 nM
IC50 (Cytochrome P450 2D6): > 30000 nM
Ki (Histamine H3 receptor [7]): 2.2 nM
solubility [39]: > 1000 µg/mL
inhibition [40]: < 10%
Vd [11]: 2.5 L/kg
Cmax [13]: 441 ng/mL
inhibition [41]: < 10%
Ki (Histamine H3 receptor [16]): 1.9 nM
Papp [17]: 16.5 ×10⁻⁶ cm/s
half-life [19]: 138 min
bioavailability [21]: 35%
IC50 [23]: 8000 nM
IC50 (Cytochrome P450 2C19): > 30000 nM
inhibition [24]: 63%
IC50 (Cytochrome P450 3A4): > 30000 nM
half-life [28]: > 40 min
half-life [30]: > 40 min
solubility [42]: > 1000 µg/mL
half-life [31]: > 40 min
half-life [32]: > 40 min
IC50 (Cytochrome P450 2C9): > 30000 nM
clearance [34]: 13 mL/min/kg
concentration at 6 h [35]: 1400 nM
EC50 (Histamine H3 receptor [36]): 1.1 nM

O=c1ccc(-c2ccc(OC3CCN(C4CCCC4)CC3)cc2)n[nH]1
Ki (Histamine H3 receptor [7]): 7 nM
Ki (Histamine H3 receptor [16]): 5.1 nM

CC1(C)CC(c2ccc(OC3CCN(C4CCC4)CC3)c(F)c2)=NNC1=O
Ki (Histamine H3 receptor [7]): 7.2 nM
Ki (Histamine H3 receptor [16]): 7.1 nM

O=c1ccc(-c2ccc(OC3CCN(C4CCCC4)CC3)nc2)n[nH]1
Ki (Histamine H3 receptor [7]): 51 nM
Ki (Histamine H3 receptor [16]): 26 nM

CC(C)N1CCC(Oc2ccc(-c3ccc(=O)n(C)n3)cc2)CC1
Ki (Histamine H3 receptor [7]): 46 nM
Ki (Histamine H3 receptor [16]): 9.2 nM

Cc1cc(=O)[nH]nc1-c1ccc(OC2CCN(C3CCC3)CC2)cc1
Ki (Histamine H3 receptor [7]): 6.3 nM
Ki (Histamine H3 receptor [16]): 4.4 nM

O=c1ccc(-c2ccc(OC3CCN(C4CCC4)CC3)nc2)nn1-c1ccccn1
Ki (Histamine H3 receptor [7]): 82 nM
Ki (Histamine H3 receptor [16]): 34 nM

Reference: ChEMBL document CHEMBL1949660 (Bioorg Med Chem Lett, 2012)
